Screening results deposited in PubChem BioAssay by Sanford-Burnham Center for Chemical Genomics.
Only some compounds are listed: those with a hit (about 2.5% of all), similar ones and a draw of the others.
Diaphorase inh: inhibits diaphorase or chemically oxidizes, flagging diaphorase assay artifacts; diaphorase resazurin-to-resorufin fluorescence, NADH, 16 min; bacterial (C. kluyveri) enzyme, not human; inhibition, % at 20 µM; hit rate 0.69% among 190,000;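 active = primary screen inhibition at 20 µM above a set limit, cut at about 50% in these data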;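 note: plate controls were DMSO with full reaction for no effect and wells lacking NADH for full effect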
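Assay system: diaphorase enzyme from Clostridium kluyveri; Input: enzyme working solution with 0.14 U/mL diaphorase; Timing: 16 min at room temperature; Technique: resorufin fluorescence, excitation 544 nm, emission 590 nm; Benchmarks: positive control minus NADH, DMSO neutral control.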
FLuc act counter: affects firefly luciferase, flagging false hits in luciferase stimulation screens; P08659; ATPlite luciferase biochemical, luminescence, 10 min; 0 = ATP-free wells, 1 = DMSO control; activation factor at 10 µM; 200,000 tested, under 10 active;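 active = luciferase activation factor, scaled between plate controls, of at least 2 with compound at 10 µM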
Target sequence (P08659 whole entry, looked up): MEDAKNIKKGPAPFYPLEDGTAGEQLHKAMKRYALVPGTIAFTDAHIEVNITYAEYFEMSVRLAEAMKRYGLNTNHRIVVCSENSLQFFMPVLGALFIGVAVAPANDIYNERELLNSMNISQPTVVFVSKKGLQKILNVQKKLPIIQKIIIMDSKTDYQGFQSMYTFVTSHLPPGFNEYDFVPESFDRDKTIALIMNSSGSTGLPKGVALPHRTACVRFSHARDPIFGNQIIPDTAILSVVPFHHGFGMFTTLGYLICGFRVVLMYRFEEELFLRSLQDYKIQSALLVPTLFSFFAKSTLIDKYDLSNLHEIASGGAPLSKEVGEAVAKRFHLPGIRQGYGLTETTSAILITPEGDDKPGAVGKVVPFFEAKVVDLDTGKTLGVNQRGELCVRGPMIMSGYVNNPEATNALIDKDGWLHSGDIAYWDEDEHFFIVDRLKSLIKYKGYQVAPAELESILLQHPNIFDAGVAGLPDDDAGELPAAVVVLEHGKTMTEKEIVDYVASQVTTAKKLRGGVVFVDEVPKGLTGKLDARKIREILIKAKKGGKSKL
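System: cell-free luciferase reagent; medium: PBS as buffer for the ATP substrate; doses: test compounds dosed from 2 mM stocks in 100% DMSO; incubation: 10 min, room temperature; measured by: luminescence from luciferase reaction; read-out: luciferase activation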
Diaphorase act: counter-screen for diaphorase-based assays: diaphorase activators and chemical reducers. AID 1229. Diaphorase/resazurin coupled assay, resorufin fluorescence, 16 min; active compounds read high; 1 = vehicle wells, 0 = NADH-free wells. activation factor at 20 µM. hit rate 0.005% among 190,000;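 active = diaphorase activity raised at least twofold by the compound at 20 µM; inactive = activation factor below 2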
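Assay system: Purified diaphorase enzyme from Clostridium kluyveri | Amount: Enzyme 0.07 U/mL final | Dosing: Compound 20 µM once, DMSO 1% | Timing: 16 min reaction at room temperature | Detection: Fluorescence, excitation 544 nm and emission 590 nm | Evaluation: Higher resorufin formation from activation or reduction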
FLuc inh counter: counter-screen for luciferase assay inhibitors: firefly luciferase inhibition. ATPLite firefly luciferase biochemical luminescence, 10 min. inhibition, % at 10 µM. hit rate 1.5% among 200,000. AID 1006;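 active = inhibition above about 50% when tested at 10 µM, limit read from the data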
PMI activator: increases human mannose-6-phosphate isomerase activity; purified human PMI, coupled resazurin fluorescence, 20 min; active compounds read high; 1 = vehicle control, 0 substrate-free wells; hit rate 0.005% among 190,000; P34949; activation factor at 20 µM;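 active = activation factor of 2 or more at 20 µM, relative to plate controls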
PMI act hi M6P: PMI (human) activation, high substrate | hit rate 0.34% among 190,000 | activation factor at 20 µM | coupled PMI enzyme assay, resazurin fluorescence, 20 min; active compounds read high; 1 = untreated enzyme, 0 = substrate-free blank | AID 1216;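 active = activation factor of 2 or more at 20 µM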
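Material: human phosphomannose isomerase with PGI, G6PDH, diaphorase coupling enzymes; amount: PMI at 15 ng/mL final; also added: Mannose-6-phosphate 1.0 mM (near-saturating) plus 0.22 mM NADP+; incubation: enzyme reaction with compound 20 min at room temperature; signal: resorufin fluorescence (Ex 544/Em 590 nm) from resazurin via diaphorase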
Numbers without * were called inactive; / = not tested or not shown.

SMILES	Diaphorase inh	FLuc act counter	Diaphorase act	FLuc inh counter	PMI activator	PMI act hi M6P
O=C(/C=C/c1cccc(F)c1)N1CCc2ccccc21	18	0.4	0.8	62*	0.9	0.6
CC(C)COP(=O)(c1ccc(N(C)C)cc1)C(O)c1ccccn1 (configuration not stated)	18	1	0.8	-5	0.9	0.9
O=C(NC1=NCCS1)c1ccc(-c2ccc(Cl)cc2)o1	2	0.3	1	66*	1	1.1
CCC(C)C(=O)N1CCc2cc(-c3csc(N)n3)ccc21 (configuration not stated)	28	0.3	0.7	67*	0.9	0.9
Nc1cc(C(=O)O)c(Oc2ccc(Cl)cc2Cl)cc1C(=O)O	0	1	1	-1	1.1	1
O=C(N/N=C/c1ccccn1)c1ccc([N+](=O)[O-])cc1	5	0.3	0.9	67*	0.9	0.7
COC(=O)c1ccc(/C=C/C(=O)c2cccc(OC)c2)cc1	22	0.6	0.8	39	0.8	0.9
O=C(/C=C/c1cccc(Br)c1)N1CCN(c2ccccn2)CC1	9	1.1	0.9	-9	1	1
Cc1ccc(C(=O)NC(=S)/C=C2\N(C)c3ccccc3C2(C)C)cc1	67*	1.1	0.3	-6	0.7	0.8
CC(C)c1ccccc1NC(=S)NCc1ccccc1F	21	1	0.8	-2	0.9	1
Fc1ccc(N/N=C2/CC(c3ccccc3)Oc3ccccc32)c(F)c1 (configuration not stated)	13	1	0.9	1	1.7	2.5*
CCOC(=O)c1ccc(CC(=O)c2ccc(O)cc2O)o1	13	1	0.9	-5	1.1	1.3
O=C(Nc1ccc(NC(=O)c2ccco2)nc1)c1ccccn1	-2	0.4	1	61*	1	0.9
CCCCN=C1NN=C(c2ccc3c(c2)OCCO3)CS1	8	0.2	0.9	83*	0.9	0.9
Cc1nn(C)cc1/C=N/O	20	1.1	0.8	-7	0.9	0.9
O=C(CCn1c(=O)oc2ccccc21)N1CCc2ccccc21	-6	0.9	1.1	9	1.1	1.1
O=C(NNC(=S)NC(=O)c1cccnc1)c1ccc(Cl)cc1	36	1	0.6	-4	0.8	1.1
CCCCN1C(=O)C2(NNc3ccccc3O2)c2ccccc21 (configuration not stated)	12	1	0.9	-1	1.6	2.1*
O=C(Nc1ccc2c(c1)CCC2)c1ccc(Br)o1	8	0.6	0.9	35	0.9	0.9
CCNC(=O)NC(=O)C(C)OC(=O)Cc1coc2cc3c(cc12)CCC3 (configuration not stated)	5	1	1	-3	1	1
CCOc1cc(C)c(Cl)cc1S(=O)(=O)NCC1CCCO1 (configuration not stated)	13	1.1	0.9	-6	0.9	1
COc1ccc(-c2csc(CCN3N=C(C)CC3=O)n2)cc1	33	1	0.7	-3	1.6	2.1*
N/C(=N\OC(=O)c1cccc2ccccc12)c1cccnc1	20	0.7	0.8	34	0.9	0.9
Cn1c(O)c(/C=N/Nc2ccccc2)c(=O)n(C)c1=O	4	1	1	-5	1.7	2.6*
O=C(N/N=C/c1ccc(Br)cc1)c1ccc(Br)o1	2	0.4	1	58*	1.1	1
SMILES	Diaphorase inh	FLuc act counter	Diaphorase act	FLuc inh counter	PMI activator	PMI act hi M6P
Cc1cc(=O)[nH]c(N/N=C/c2c(C)nn(-c3ccccc3)c2C)n1	0	1	1	-4	1	1.1
COCCn1c(C)cc(C(=O)Cn2nc(C(=O)O)c3ccccc3c2=O)c1C	8	0.1	0.9	91*	1	1
Cc1ccc(N2C(=O)c3ccccc3C2Nc2ccccc2F)nc1 (configuration not stated)	16	1	0.8	0	0.9	0.9
O=C1NCCC/C1=N/Nc1ccc(F)cc1	9	1	0.9	0	1.6	2.2*
CNc1nc(-c2ccc3c(c2)CCN3C(=O)c2ccccc2F)cs1	27	0.4	0.7	65*	0.9	0.9
CC1(C)Cc2c(sc(NC(=O)c3ccco3)c2C(=O)O)CO1	18	0.5	0.8	47	1	1
O=C(NC(=S)Nc1ccc(Br)cn1)c1cccs1	0	0.3	1	72*	1.1	1
CCOc1ccc(/C=N/NC(=O)c2ccccc2NC(=O)c2ccc(OC)cc2)cc1	14	0.1	0.9	94*	0.8	0.9
Oc1cccc(-c2nc3ccccc3s2)c1	14	0.3	0.9	71*	0.9	0.9
Cc1cc2nc(-c3cccnc3SCC(=O)NC3CC3)[nH]c2cc1C	3	0.3	1	70*	1	1
CC(=O)c1c(C)[nH]c(C(=O)OC2CCCCC2=O)c1C (configuration not stated)	3	1	1	-4	1.3	1.1
N#Cc1cc2c([nH]c1=S)CCCC2	-42	0.9	1.4	14	1.8	2*
CC1CC(C)(C)CC2(C1)NC(=S)N(c1ccccc1)N2 (configuration not stated)	4	1.1	1	-9	1.7	2*
O=c1cc(-c2ccc3c(c2)OCCO3)oc2ccc(Cl)cc12	12	0.5	0.9	50*	0.8	0.9
O=C(Nc1nc2ccc(F)cc2s1)c1cccs1	11	0.5	0.9	50*	1	1
CC(c1ccc(F)cc1)n1c(Cn2ncc3ccccc3c2=O)n[nH]c1=S (configuration not stated)	/	1	/	2	/	/
O=C(CN1CCCCC1)N1N=C(c2cccs2)CC1c1cccs1 (configuration not stated)	9	1	0.9	-1	0.9	0.9
Cc1c(C(C)(C)C)c(C=S)n2ccccc12	14	1	0.9	-3	1.6	2*
O=S(=O)(c1ccccc1)n1c(C(O)c2ccccn2)cc2ccccc21 (configuration not stated)	18	1.1	0.8	-6	1	1
Fc1ccccc1CSc1ccc(-c2ccco2)nn1	0	0.2	1	78*	0.9	1
CC(C)OCCCNc1ncnc2c1cnn2-c1ccccc1	9	0.3	0.9	74*	1.1	1.1
CC(/C=N/NC(=O)c1ccc(Br)cc1)=C\c1ccccc1	-5	0.8	1.1	20	1.1	1.1
CN(C)CCCNc1ncnc2c1cnn2-c1ccccc1	2	1	1	4	1	1.1
